High-throughput results deposited in PubChem by several laboratories.
Tb MetRS inh = T. brucei MetRS inhibitors, primary screen, biochemical, luminescence; purified T. brucei MetRS, ATP depletion, Kinase-Glo luminescence; 0.4% of 360,000 active; inhibition, % at 11.9 µM;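 active = inhibition above a per-plate cutoff of the control wells' mean inhibition plus 3 SD, cut at about 5.5% in these data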;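 note: 0% = DMSO wells median and 100% = median of wells with control inhibitor compound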
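System: purified T. brucei MetRS enzyme / Detection: Kinase-Glo luciferase luminescence reporting remaining unconsumed ATP / Medium: HEPES buffer with MgCl2, KCl, DTT, spermine, BSA, pyrophosphatase / Replication: singlicate, one well per compound / Evaluation: percent inhibition relative to median high and low control wells / Schedule: 2 h aminoacylation at 25 °C after 15 min preincubation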
Rin1 Abl inh = inhibitors of Rin1-Abl protein binding, primary screen, biochemical, TR-FRET. inhibition, % at 7.35 µM. 0.4% of 360,000 active; in the data active = inhibition above about 5%, passing the limit was not always enough
Rev-erbA mod = modulators of Rev-erb alpha DNA binding, primary screen, biochemical, FITC-DNA, fluorescence polarization, uHTS; AID 1259318, 2017; activity, % at 10 µM; Nuclear receptor subfamily 1 group D member 1 (Homo sapiens), P20393; 0.79% of 370,000 active; Rev-erbα–FITC-DNA binding, 90 min;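 active = activity above about 14%, limit read from the data; passing the limit was not always enough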;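 note: 0% = DMSO wells with 35 nM protein and 100% = DMSO wells with 750 nM protein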
PG9 binder = binders of HIV-1 gp120 antibody PG9, primary screen, biochemical, TR-FRET. HIV-1 gp120 / PG9 antibody interaction. TR-FRET gp120-PG9 antibody binding. inhibition, % at 6.7 µM. 0.43% of 360,000 active; in the data active = inhibition above about 8.5%
PG9 binder conf = binders of anti-gp120 antibody PG9, confirmation, biochemical, TR-FRET; shares compounds with PG9 binder; TR-FRET PG9 antibody binding; inhibition, % at 6.7 µM; 90% of 1,500 active; AID 651571, 2012; in the data active = inhibition above about 9%
PGV04 counter = binders of control antibody PGV04, counter-screen for PG9 antibody binder project, biochemical, TR-FRET, distinct HIV envelope site | shares compounds with PG9 binder | TR-FRET PGV04 antibody-gp120 binding | inhibition, % at 6.7 µM | 95% of 1,500 active; in the data active = inhibition above about 9.5%
PG9 bind DR = small-molecule binders of antibody PG9, dose response, biochemical, TR-FRET, HIV-1 gp120 antibody; TR-FRET PG9 antibody-gp120 binding inhibition; 95 tested, under 10 active; shares compounds with PG9 binder; IC50, µM; in the data active = IC50 below about 10 µM
PGV04 DR counter = binders of control antibody PGV04, dose response, counter-screen for PG9 antibody binder project, biochemical, TR-FRET, distinct HIV envelope site; 20% of 95 active; TR-FRET binding to control antibody PGV04; shares compounds with PG9 binder; IC50, µM
PG126 binding DR = binders of control antibody PG126, dose response, counter-screen for PG9 antibody binder project, biochemical, TR-FRET, distinct HIV envelope site; shares compounds with PG9 binder; TR-FRET binding to antibody PG126, counterscreen; IC50, µM; 20% of 95 active; AID 651939, 2012
Active calls of the source: *; i = inactive; nt = no result given. Only some compounds are listed: those with a hit (about 1.8% of all), similar ones and a draw of the others. Cut-off read from the data, not from the text of the source, unless noted: active = IC50 below about 9 µM; inactive = the rest.

SMILES	Tb MetRS inh	Rin1 Abl inh	Rev-erbA mod	PG9 binder	PG9 binder conf	PGV04 counter	others
O=S(=O)(NCC1(N2CCOCC2)CCCCC1)c1ccc(F)c(F)c1F	-0.2	5.6	-2.5	0.0	nt	nt
Cc1ccc(C(=O)C2=C(O)C(=O)N(CC3CCCO3)C2c2ccccc2F)o1 (configuration not stated)	-0.5	-5.1	2.2	12.5*	22.6*	30.7*
C[C@H](CO)N1C[C@H](C)[C@@H](CN(C)S(C)(=O)=O)Oc2ccc(NS(=O)(=O)c3cn(C)cn3)cc2C1=O	-1.0	2.1	-6.2	-1.8	nt	nt
COc1cc(C(=O)Nc2nc3ccc(C)cc3s2)ccc1OCc1c(C)noc1C	-0.1	4.0	14.0	11.5*	20.9*	25.8*
CCOC(=O)Cn1c(=NC(=O)CSC(C)=O)sc2cc(F)ccc21	0.2	-21.8	2.3	39.7*	69.1*	79.6*
O=C(Cn1cnc2c(NCc3ccccc3)ncnc21)NCc1ccc2[nH]ccc2c1	1.1	-2.1	4.4	33.3*	15.7*	28.9*
COC(=O)[C@]12C[C@H](CC(=O)N3CCN(C(=O)C4CC4)CC3)C(=O)N(Cc3ccc4c(c3)OCO4)C1=C[C@H](COCc1ccccc1)O[C@@H]2C	nt	nt	-4.8	0.5	nt	nt
COc1ccc(NC(=O)c2oc3ccccc3c2NC(=O)C2CC2)cc1	-0.5	-3.4	18.5	11.9*	9.0*	9.2	PG9 bind DR=>67;PGV04 DR counter=i;PG126 binding DR=i
CN1C(=O)c2cc(NS(=O)(=O)c3cccc(F)c3)ccc2OC[C@@H]2O[C@H](CC(=O)O)CC[C@H]21	nt	nt	-0.9	nt	nt	nt
COC(=O)[C@H](C)NC(=O)[C@@H]1CCCN1C(=O)CNP(=O)(OCc1ccccc1)OCc1ccccc1	nt	nt	-1.0	nt	nt	nt
Cn1cnnc1SCC(=O)NCCc1ccc(Cl)cc1Cl	0.4	4.4	-0.9	-1.2	nt	nt
Nc1[nH]c2cc(C(F)(F)F)ccc2c1C(=O)NCc1ccc(F)cc1	nt	nt	0.3	nt	nt	nt
CCc1c(C)nc2c(Br)cccc2c1SCCC#N	0.3	-42.3	12.7	9.6*	13.4*	19.5*
COc1ccc(/C=N/Nc2ncnc3c2[nH]c2ccc(C)cc23)c(OC)c1OC	-0.2	-3.6	-25.6	-0.1	nt	nt
Cc1cc2cc3c(cc2nc1SCC(=O)OC(C)C)OCCO3	0.7	-20.1	10.4	17.4*	23.1*	26.2*
Cc1cc2ccccc2nc1SCC(=O)NC1CCCC1	0.7	-10.1	5.3	9.7*	15.0*	17.5*
COc1ccc2c(-c3ccccc3)cc3nnnn3c2c1	-0.7	4.8	15.5	9.9*	10.5*	23.6*
CCOC(=O)N1CCC(NC(=O)c2ccccc2C(=O)O)CC1	0.1	-1.2	-2.8	-2.4	nt	nt
COc1ccc(N(C(=O)c2snc(C(N)=O)c2N)C(C(=O)NC2CCCC2)c2ccc(OC)c(OC)c2)cc1 (configuration not stated)	-0.7	0.0	-5.0	0.4	nt	nt
COCc1cc(C)n(CC(=O)Nc2ccc(Cl)cc2Cl)c(=O)c1C#N	-0.5	-4.9	-2.4	8.8*	8.2	7.9	PG9 bind DR=i;PGV04 DR counter=i;PG126 binding DR=i
CCCc1cc(=O)[nH]c2nnc(SCC(=O)Nc3cccc(NC(C)=O)c3)n12	-0.3	7.3	6.5	-0.1	nt	nt
Cc1ccc(-c2cc(NC(=O)c3ccccc3)on2)cc1	-0.8	-8.8	4.7	-0.3	nt	nt
Cc1ccc(NC(=O)Cn2c(=O)c3cccn3c3ccccc32)cc1	0.9	-1.5	11.1	20.7*	19.3*	27.4*
O=c1c2ccccc2[nH]c(=S)n1CCN1CCc2ccccc2C1	-0.3	-3.0	-3.5	-0.2	nt	nt
Cc1ccc(C(=O)C2=C(O)C(=O)N(c3ncccn3)C2c2ccc(F)cc2)o1 (configuration not stated)	-1.3	-1.8	6.3	16.0*	18.1*	27.5*
SMILES	Tb MetRS inh	Rin1 Abl inh	Rev-erbA mod	PG9 binder	PG9 binder conf	PGV04 counter	others
COc1ccc2cc(Br)ccc2c1CC(=O)NC(C)(C)C	0.3	-14.5	4.9	12.8*	20.9*	24.9*
COc1cccc(C(=O)Nc2ccccc2)c1	-1.4	-0.9	-8.1	3.2	nt	nt
COc1ccccc1N(C(=O)c1snc(C(N)=O)c1N)C(C(=O)NC1CCCCC1)c1cccc(OC)c1OC (configuration not stated)	0.2	7.0	5.4	-1.5	nt	nt
COc1ccc(CNC(=O)CN(C(=O)c2cc3sccc3n2C)C2CCCC2)cc1	-0.8	0.7	3.3	12.6*	11.4*	14.2*
COc1ccc(C(=O)N/N=C/c2ccc(OC)c(COc3ccccc3)c2)cc1	-1.0	-0.7	-1.3	-2.2	nt	nt
COC(=O)C1(C)CN(S(=O)(=O)c2ccc(C)cc2)c2cc(OC)ccc2C1=O (configuration not stated)	-0.5	-8.5	-3.0	8.6*	15.2*	17.7*
CCCCOc1ccc(C2C(C(=O)c3ccc(C)o3)=C(O)C(=O)N2CC2CCCO2)cc1 (configuration not stated)	0.6	-14.9	3.5	25.5*	24.8*	30.3*
COc1ccccc1C1/C(=C(\O)c2ccc3c(c2)OCCO3)C(=O)C(=O)N1Cc1cccnc1 (configuration not stated)	-0.5	-0.6	7.3	13.9*	11.9*	17.6*
CC(=O)c1nn(-c2cccc(Br)c2)cc1C(=O)c1ccccc1	-0.8	2.5	-0.5	13.3*	20.2*	24.5*
Cc1ccc(-c2nsc(SCC(=O)NCc3ccc4c(c3)OCO4)n2)cc1	0.3	0.9	1.1	15.8*	17.7*	21.0*
COCCCN1C(=O)[C@H](CC(=O)NCC23CC4CC(CC(C4)C2)C3)[C@]2(C(=O)OC)CCCCC=C12	nt	nt	3.6	nt	nt	nt
NS(=O)(=O)c1cc2c(cc1Cl)CN(C1CCCCC1)C2=O	nt	nt	-7.3	nt	nt	nt
C=C[C@@]1(C)CC(=O)[C@]2(O)[C@@]3(C)[C@@H](O)CCC(C)(C)[C@@H]3[C@H](OC(=O)CCN(C)C)[C@H](OC(C)=O)[C@@]2(C)O1	nt	nt	2.9	nt	nt	nt
CCn1c(SCC(=O)Nc2ccc(Cl)cc2)nc2nc3c(cc2c1=O)CCCC3	-0.2	-10.8	-0.3	4.6	nt	nt
CCOC(=O)c1sc(NC(=O)Nc2ccccc2Cl)cc1C	-0.9	-1.7	8.3	-1.2	nt	nt
